PRMT1 FP inh: inhibitors of human PRMT1 | Q99873 | recombinant PRMT1, activity-based probe fluorescence polarization | inhibition, % at 2.79 µM | actives 1.3% (n = 370,000) | AID 652257;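 active = inhibition above about 21% made by adding two undisclosed values, limit read from the data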
ABHD4 inh: inhibits mouse alpha/beta hydrolase domain 4 | actives 0.54% (n = 370,000) | purified mABHD4, FP-Rh probe fluorescence polarization | inhibition, % at 8.92 µM | Q8VD66 | AID 720543;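 active = inhibition exceeding the mean over every tested compound plus 3 SD, cut at about 30% in these data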;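 note: 0% = plate median of compound wells and 100% = S159A mutant with DMSO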
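Material: mouse ABHD4 enzyme, wild type; Benchmarks: S159A mutant high control, sample median low control; Buffer or medium: HEPES pH 7.0, NaCl, Pluronic buffer; Signal: fluorescence polarization; Read-out: percent inhibition of probe binding, normalized to plate controls; Timing: pre-incubation 45 min, probe exposure 60 min, at 25 °C; Dosing: 8.92 µM, single dose.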
TCR-CD3 inh: human TCR-CD3 binding inhibition; actives 0.37% (n = 360,000); TAMRA-labeled TCR probe fluorescence, biochemical; inhibition, % at 9.4 µM; in the data active = inhibition above about 19%;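 note: recombinant mutant TCR 2C K166C tagged with TAMRA read by polarization; 0% = receptor in buffer alone and 100% = receptor with positive control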
SIAE inh: blocks human sialic acid acetylesterase; SIAE FP-Rh probe binding, fluorescence polarization; inhibition, % at 9.66 µM; actives 0.69% (n = 370,000); Q9HAT2;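 active = inhibition above a cutoff: mean of compounds within the control limits plus 3 SD of those, cut at about 17% in these data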;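 note: 0% = plate median of compound wells and 100% = probe without SIAE protein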
HTRA1 inhibitor: inhibitors of human serine peptidase HTRA1 | recombinant HTRA1, FP-rhodamine activity-based probe, fluorescence polarization | inhibition, % at 5.96 µM | actives 0.5% (n = 340,000); in the data active = inhibition above about 36%;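 note: 0% = enzyme with DMSO and 100% = wells lacking enzyme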
Target sequence (Q92743 whole entry, looked up): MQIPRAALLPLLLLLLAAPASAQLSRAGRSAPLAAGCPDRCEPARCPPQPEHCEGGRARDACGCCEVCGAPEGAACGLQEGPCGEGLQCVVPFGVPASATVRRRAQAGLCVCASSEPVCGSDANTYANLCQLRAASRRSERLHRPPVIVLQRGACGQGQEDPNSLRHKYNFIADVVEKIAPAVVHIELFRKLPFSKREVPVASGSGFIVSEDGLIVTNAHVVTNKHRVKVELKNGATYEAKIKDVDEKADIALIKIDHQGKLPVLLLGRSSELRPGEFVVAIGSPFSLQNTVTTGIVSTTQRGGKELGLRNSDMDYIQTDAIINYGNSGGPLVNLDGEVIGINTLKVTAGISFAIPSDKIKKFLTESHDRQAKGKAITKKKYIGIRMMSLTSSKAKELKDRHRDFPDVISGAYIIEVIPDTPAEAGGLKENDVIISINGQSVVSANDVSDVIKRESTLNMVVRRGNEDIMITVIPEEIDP
SIAE confirm: confirmation of human SIAE inhibitors | SIAE FP-Rh activity-based probe, fluorescence polarization | shares compounds with SIAE inh | actives 13% (n = 2,300) | inhibition, % at 9.66 µM;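 active = mean inhibition of the replicates above the hit cutoff set in the primary screen, cut at about 17% in these data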;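 note: 0% = SIAE with DMSO and probe and 100% = probe without SIAE; inhibitors lower polarization as more probe stays unbound to SIAE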
* marks the source's active call; other numbers are inactive results. The list is not random: actives were taken first. Their share in the collection is about 2.6%.

CN(C)c1ccc(C(CNS(=O)(=O)c2ccc(F)c(F)c2)c2c[nH]c3ccccc23)cc1 (stereo not given) was read as PRMT1 FP inh 1, ABHD4 inh -10, TCR-CD3 inh 4, SIAE inh 27*, HTRA1 inhibitor 11 and SIAE confirm 3.
O=P(c1ccccc1)(c1ccccc1)C(O)c1ccncc1 (stereo not given) was read as PRMT1 FP inh 6, ABHD4 inh 10, TCR-CD3 inh 5, SIAE inh 24*, HTRA1 inhibitor 4 and SIAE confirm 1.
Screening COc1ccc(S[C@]2(C(=O)N3CCN(c4ncccn4)CC3)CC(=O)N(c3ccsc3)[C@@H]2c2ccc(OC)cc2)cc1 returned PRMT1 FP inh 2, ABHD4 inh -14 and SIAE inh -11.
For O=C(OC12CCCN(C1)/C(=C/c1cccc(Cl)c1)C2)c1ccc(Cl)cc1 (stereo not given) the results were PRMT1 FP inh -2, ABHD4 inh -2 and SIAE inh -3.
Screening Cc1cccc(NC(=O)CN2C(=O)N/C(=C/c3cc(C)n(C(C)C)c3C)C2=O)c1 returned PRMT1 FP inh 0, ABHD4 inh -2, TCR-CD3 inh 5, SIAE inh 23*, HTRA1 inhibitor 1 and SIAE confirm 1.
Screening O=C(CCCOc1ccc(Cl)cc1Cl)Nc1ccc(O)cc1C(=O)O returned PRMT1 FP inh 5, ABHD4 inh 5, TCR-CD3 inh -12, SIAE inh 17*, HTRA1 inhibitor -1 and SIAE confirm -8.
`COC(=O)[C@]12C[C@H](CC(=O)NCc3cccc(C(F)(F)F)c3)C(=O)N(Cc3ccccc3)C1=C[C@H](C(C)(C)C)O[C@@H]2C` gave PRMT1 FP inh 2, ABHD4 inh -3, TCR-CD3 inh 1, SIAE inh 27* and SIAE confirm -2.
Screening Nc1ncnc2c1ncn2[C@@H]1O[C@H](C(=O)N[C@@H](CO)c2ccccc2)[C@@H](O)[C@H]1O returned PRMT1 FP inh -3, ABHD4 inh -2, TCR-CD3 inh 8, SIAE inh 17* and SIAE confirm 19*.
CC(C)(C)c1ccc(C(=O)NNc2ccc(F)cc2F)cc1 was read as PRMT1 FP inh 1, ABHD4 inh -14, TCR-CD3 inh -1, SIAE inh 22*, HTRA1 inhibitor -1 and SIAE confirm -4.
`O=C(c1ccc(F)cc1Cl)N(Cc1ccccn1)CC1CCCO1` (stereo not given) gave PRMT1 FP inh 0, ABHD4 inh -1 and SIAE inh -7.
N#CC(c1nc2ccccc2nc1N1CCOCC1)S(=O)(=O)c1ccccc1 (stereo not given) was read as PRMT1 FP inh 8, ABHD4 inh -3, TCR-CD3 inh -10, SIAE inh 3 and HTRA1 inhibitor 4.
COC(=O)c1cc(-c2cc(Cl)ccc2OC)c(=O)n2c1CCC2 was read as PRMT1 FP inh 0, ABHD4 inh 2 and SIAE inh -5.
For COc1ccc2nc(C(c3ccc(C)cc3)n3c(-c4ccccc4Br)nc4ccccc43)[nH]c2c1 (stereo not given) the results were PRMT1 FP inh 4, ABHD4 inh 9, TCR-CD3 inh 3, SIAE inh 27* and SIAE confirm -3.
Screening COc1ccccc1OCCNC(=O)Nc1ccc(Br)cc1 returned PRMT1 FP inh 2, ABHD4 inh 0, TCR-CD3 inh -3, SIAE inh 18*, HTRA1 inhibitor -11 and SIAE confirm 1.
Nc1ccc2cc3ccccc3cc2c1 was read as PRMT1 FP inh 11, ABHD4 inh 23, TCR-CD3 inh 8, SIAE inh 2 and HTRA1 inhibitor 25.
COc1ccc(-n2c(C)cc(/C=C3\C(=O)NN(c4ccccc4)C3=O)c2C)cc1 was read as PRMT1 FP inh 1, ABHD4 inh -1, TCR-CD3 inh -1, SIAE inh 4 and HTRA1 inhibitor 1.
For Cc1ccc(C)c(C(=O)CN2Cc3ccccc3C2=O)c1 the results were PRMT1 FP inh -4, ABHD4 inh 1, TCR-CD3 inh 0, SIAE inh 23*, HTRA1 inhibitor 1 and SIAE confirm -4.
`CNC(=S)NNC(=O)c1ccc(=O)n(Cc2ccc(Cl)cc2Cl)c1` gave PRMT1 FP inh 0, ABHD4 inh 9, TCR-CD3 inh 0, SIAE inh -4 and HTRA1 inhibitor 1.
COc1cc(C2Nc3cccc4cccc(c34)N2)ccc1OC(C)=O was read as HTRA1 inhibitor 11.
`COc1ccc(/C=C(\C#N)C(=O)NCCc2ccccc2)cc1OCc1ccccc1` gave PRMT1 FP inh 1, ABHD4 inh -6, TCR-CD3 inh 7, SIAE inh -25 and HTRA1 inhibitor -3.
`O=C(Cn1cnc2c(oc3ccccc32)c1=O)c1ccccc1` gave PRMT1 FP inh -1, ABHD4 inh -1, TCR-CD3 inh 6, SIAE inh 18*, HTRA1 inhibitor 4 and SIAE confirm -3.
Cc1ccc(CN2C(=O)N/C(=C\c3ccc(N4CCOCC4)cc3)C2=O)cc1 was read as PRMT1 FP inh -3, ABHD4 inh 4, TCR-CD3 inh -1, SIAE inh 10 and HTRA1 inhibitor 0.
`COc1ccc(OC)c(/C=N\Nc2nccs2)c1` gave PRMT1 FP inh -2, ABHD4 inh 7, TCR-CD3 inh 2, SIAE inh 18*, HTRA1 inhibitor 4 and SIAE confirm 2.
Screening CCc1c(Cc2ccccc2)ncn1CCc1ccccc1OC returned PRMT1 FP inh 1, ABHD4 inh 0, TCR-CD3 inh 6 and SIAE inh 0.
Screening CN(Cc1ccccc1)C(=O)OCc1cn(Cc2cccc(F)c2F)nn1 returned PRMT1 FP inh -5, ABHD4 inh 0 and SIAE inh 0.
Clc1ccc(N2CCCCCC2)nn1 was read as PRMT1 FP inh -1, ABHD4 inh -6, TCR-CD3 inh -2, SIAE inh 18*, HTRA1 inhibitor 0 and SIAE confirm -7.
Cc1cc(C(=O)O)ccc1N/C=C1\CCCC(C)C1=O (stereo not given) was read as PRMT1 FP inh 1, ABHD4 inh 4, TCR-CD3 inh -3, SIAE inh 5 and HTRA1 inhibitor 0.
Screening CN(C)c1cccc(CNC(=O)c2csc([C@@H]3O[C@H](CO)[C@H](O)[C@H](O)[C@H]3O)n2)c1 returned PRMT1 FP inh -4, ABHD4 inh 3, TCR-CD3 inh 1, SIAE inh 20* and SIAE confirm 6.
CCCC[C@H]1C2CC(OC(=O)Nc3ccccc3OC)C(C2)[C@H]2CCCCN21 (stereo not given in full) was read as PRMT1 FP inh -2, ABHD4 inh -5 and SIAE inh 2.
